Source: ChEMBL document CHEMBL4265871, “Novel alkylated azoles as potent antifungals” (Eur J Med Chem, 2017)
≈ marks a conversion by molar mass, not a printed value.

Columns and labels:
Candida albicans [1] = assay: Antifungal activity against Candida albicans ATCC 64124 incubated for 48 hrs by modified CLSI M27-A3 protocol based method; assay type: functional; conditions: ATCC 64124, 48 h
[2] = Selectivity index, ratio of EC50 for toxicity in human A549 cells to MIC100 for antifungal activity against Candida albicans ATCC 10231; assay type: cell-based; conditions: read-out: Selectivity Index
Summary of the method: (§1)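 Selectivity index is the EC50 against the mammalian line (A549 or BEAS-2B) divided by the MIC against the given fungal strain.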

in vitro = conditions: mouse, mouse erythrocytes
Pichia kudriavzevii = assay: Antifungal activity against Candida krusei ATCC 6258 incubated for 48 hrs by modified CLSI M27-A3 protocol based method; assay type: functional; conditions: ATCC 6258, 48 h, read-out: MIC100
Summary of the method: (§2)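 For C. albicans ATCC 10231, C. krusei ATCC 6258 and C. parapsilosis ATCC 22019, MIC-0 was read, meaning complete growth inhibition. For azole controls, MIC-2 (50% growth inhibition) was reported instead. Caspofungin and voriconazole were tested here; other controls came from earlier work.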

[3] = Selectivity index, ratio of EC50 for toxicity in human BEAS2B cells to MIC50 for antifungal activity against Candida glabrata ATCC 2001; assay type: cell-based; conditions: BEAS-2B cells, read-out: Selectivity Index; summary of the method: as §1
[4] = Selectivity index, ratio of […] for toxicity in human A549 cells to MIC50 for antifungal activity against Aspergillus flavus ATCC MYA-3631; assay type: cell-based; conditions: read-out: Selectivity Index
[5] = Selectivity index, ratio of EC50 for toxicity in human BEAS2B cells to MIC50 for antifungal activity against ITC and FLC-resistant Candida albicans ATCC MYA-90819; assay type: cell-based; conditions: BEAS-2B cells, read-out: Selectivity Index
Summary of the method: (§3)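 Ratio of the compound's EC50 against BEAS-2B cells to its MIC against the named C. albicans strain. […] For C. albicans strains other than ATCC 10231, trailing growth meant MIC-2 was taken, meaning 50% growth inhibition.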

Candida parapsilosis = assay: Antifungal activity against Candida parapsilosis ATCC 22019 incubated for 48 hrs by modified CLSI M27-A3 protocol based method; assay type: functional; conditions: Lodderomyces parapsilosis, ATCC 22019, 48 h; read-out: MIC100; summary of the method: as §2
[6] = Hemolytic activity in mouse erythrocytes assessed as hemolysis level at 31.3 ug/ml incubated for 1 hr at 37 degC; assay type: ADME, cell-based, Erythrocyte; conditions: read-out: Activity
Summary of the method: (§4)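 Mouse erythrocytes incubated 1 h at 37 °C with test agents over 1.95 to 125 µg/mL. Percent lysis is read for each concentration.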

[7] = Toxicity in human A549 cells assessed as reduction in cell viability incubated for 24 hrs by resazurin dye based assay
Summary of the method: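 Toxicity tested in the nucleated lines A549 and BEAS-2B to give EC50 values. Selectivity index is EC50 against the mammalian line divided by the MIC against a given fungal strain.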

[8] = Selectivity index, ratio of EC50 for toxicity in human BEAS2B cells to MIC50 for antifungal activity against Candida krusei ATCC 6258; conditions: BEAS-2B cells
Candida albicans [9] = assay: Antifungal activity against Candida albicans ATCC 10231 incubated for 48 hrs by modified CLSI M27-A3 protocol based method; assay type: functional; conditions: ATCC 10231, 48 h, read-out: MIC100; summary of the method: as §2
[10] = Selectivity index, ratio of EC50 for toxicity in human BEAS2B cells to MIC50 for antifungal activity against ITC and FLC-resistant Candida albicans ATCC MYA-1003; assay type: cell-based; conditions: BEAS-2B cells, read-out: Selectivity Index; summary of the method: as §1
Candida albicans [11] = assay: Antifungal activity against ITC and FLC-resistant Candida albicans ATCC 1237 incubated for 48 hrs by modified CLSI M27-A3 protocol based method; assay type: functional; conditions: ATCC 1237, 48 h
Summary of the method: (§5)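 Because these Candida strains show trailing growth, MIC-2 was read, meaning 50% growth inhibition. Caspofungin and voriconazole were tested here; other controls came from earlier work.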

[12] = Hemolytic activity in mouse erythrocytes assessed as hemolysis level at 7.8 ug/ml incubated for 1 hr at 37 degC; assay type: ADME, cell-based, Erythrocyte; conditions: read-out: Activity; summary of the method: as §4
[13] = Selectivity index, ratio of EC50 for toxicity in human BEAS2B cells to MIC50 for antifungal activity against ITC and FLC-resistant Candida albicans ATCC 1237; assay type: cell-based; conditions: BEAS-2B cells, read-out: Selectivity Index; summary of the method: as §1
[14] = Selectivity index, ratio of […] for toxicity in human A549 cells to MIC50 for antifungal activity against Aspergillus nidulans ATCC 38163; assay type: cell-based; conditions: read-out: Selectivity Index
[15] = Selectivity index, ratio of EC50 for toxicity in human A549 cells to MIC50 for antifungal activity against Candida krusei ATCC 6258
[16] = Selectivity index, ratio of EC50 for toxicity in human A549 cells to MIC for antifungal activity against Candida parapsilosis ATCC 22019
[17] = Selectivity index, ratio of EC50 for toxicity in human BEAS2B cells to MIC50 for antifungal activity against Candida albicans ATCC 64124; assay type: cell-based; conditions: BEAS-2B cells, read-out: Selectivity Index; summary of the method: as §1
[18] = Selectivity index, ratio of EC50 for toxicity in human A549 cells to MIC50 for antifungal activity against Candida glabrata ATCC 2001; assay type: cell-based; conditions: read-out: Selectivity Index; summary of the method: as §1
[19] = Selectivity index, ratio of […] for toxicity in human BEAS2B cells to MIC50 for antifungal activity against Aspergillus flavus ATCC MYA-3631; assay type: cell-based; conditions: BEAS-2B cells, read-out: Selectivity Index
[20] = Selectivity index, ratio of EC50 for toxicity in human BEAS2B cells to MIC for antifungal activity against Candida parapsilosis ATCC 22019; conditions: BEAS-2B cells
[21] = Selectivity index, ratio of EC50 for toxicity in human A549 cells to MIC50 for antifungal activity against ITC and FLC-resistant Candida albicans ATCC MYA-90819; assay type: cell-based; conditions: read-out: Selectivity Index; summary of the method: as §1
[22] = Selectivity index, ratio of […] for toxicity in human BEAS2B cells to MIC50 for antifungal activity against Aspergillus terreus ATCC MYA-3633; assay type: cell-based; conditions: BEAS-2B cells, read-out: Selectivity Index
[23] = Selectivity index, ratio of EC50 for toxicity in human BEAS2B cells to MIC50 for antifungal activity against ITC and FLC-susceptible Candida albicans ATCC MYA-2310; assay type: cell-based; conditions: BEAS-2B cells, read-out: Selectivity Index; summary of the method: as §3
Candida albicans [24] = assay: Antifungal activity against ITC and FLC-susceptible Candida albicans ATCC MYA-2310 incubated for 48 hrs by modified CLSI M27-A3 protocol based method; assay type: functional; conditions: ATCC MYA-2310, 48 h
[25] = Selectivity index, ratio of EC50 for toxicity in human A549 cells to MIC50 for antifungal activity against ITC and FLC-susceptible Candida albicans ATCC MYA-2310; assay type: cell-based; conditions: read-out: Selectivity Index; summary of the method: as §1
[26] = Hemolytic activity in mouse erythrocytes assessed as hemolysis level at 1.95 ug/ml incubated for 1 hr at 37 degC; assay type: ADME, cell-based, Erythrocyte; conditions: read-out: Activity; summary of the method: as §4
[27] = Hemolytic activity in mouse erythrocytes assessed as hemolysis level at 125 ug/ml incubated for 1 hr at 37 degC; assay type: ADME, cell-based, Erythrocyte; conditions: read-out: Activity; summary of the method: as §4
Candida albicans [28] = assay: Antifungal activity against ITC and FLC-resistant Candida albicans ATCC MYA-1003 incubated for 48 hrs by modified CLSI M27-A3 protocol based method; assay type: functional; conditions: ATCC MYA-1003, 48 h; summary of the method: as §5
[29] = Selectivity index, ratio of EC50 for toxicity in human BEAS2B cells to MIC100 for antifungal activity against Candida albicans ATCC 10231; assay type: cell-based; conditions: BEAS-2B cells, read-out: Selectivity Index; summary of the method: as §1

CCCCCC(O)(Cn1cncn1)c1ccc(Cl)cc1Cl (stereo unspecified)
MIC50 (Candida albicans [1]): 5.9 µM (≈ 1.94 µg/mL) | selectivity ratio [2]: 138 | hemolysis at 1 h, 62.5 ug/ml (in vitro): 100% | MIC (Pichia kudriavzevii): 1.5 µM (≈ 0.492 µg/mL) | selectivity ratio [3]: 16 | selectivity ratio [4]: 8 | selectivity ratio [5]: 16 | MIC (Candida parapsilosis): < 0.09 µM | hemolysis at 1 h, 31.3 ug/ml [6]: 90.5% | EC50 at 24 h [7]: 33 µg/mL (≈ 101 µM) | selectivity ratio [8]: 65 | MIC (Candida albicans [9]): 0.73 µM (≈ 0.24 µg/mL) | selectivity ratio [10]: 32 | MIC50 (Candida albicans [11]): 5.9 µM (≈ 1.94 µg/mL) | hemolysis at 1 h, 7.8 ug/ml [12]: 0% | selectivity ratio [13]: 16 | selectivity ratio [14]: 69 | selectivity ratio [15]: 69 | selectivity ratio [16]: 1100 | selectivity ratio [17]: 16 | selectivity ratio [18]: 17 | selectivity ratio [19]: 8 | selectivity ratio [20]: 1040 | selectivity ratio [21]: 17 | selectivity ratio [22]: 8 | selectivity ratio [23]: 16 | MIC50 (Candida albicans [24]): 5.9 µM (≈ 1.94 µg/mL) | selectivity ratio [25]: 17 | hemolysis at 1 h, 1.95 ug/ml [26]: 0% | hemolysis at 1 h, 125 ug/ml [27]: 100% | MIC50 (Candida albicans [28]): 3 µM (≈ 0.985 µg/mL) | selectivity ratio [29]: 130

CCCCCC(O)(Cn1cncn1)c1ccccc1F (stereo unspecified)
MIC50 (Candida albicans [1]): > 113 µM | selectivity ratio [2]: 9 | hemolysis at 1 h, 62.5 ug/ml (in vitro): 0% | MIC (Pichia kudriavzevii): 0.22 µM (≈ 0.061 µg/mL) | selectivity ratio [3]: 32 | selectivity ratio [4]: 5 | selectivity ratio [5]: 65 | MIC (Candida parapsilosis): 0.43 µM (≈ 0.119 µg/mL) | hemolysis at 1 h, 31.3 ug/ml [6]: 0% | EC50 at 24 h [7]: 37 µg/mL (≈ 133 µM) | selectivity ratio [8]: 522 | MIC (Candida albicans [9]): 14.1 µM (≈ 3.91 µg/mL) | selectivity ratio [10]: 8 | MIC50 (Candida albicans [11]): 3.5 µM (≈ 0.971 µg/mL) | hemolysis at 1 h, 7.8 ug/ml [12]: 0% | selectivity ratio [13]: 32 | selectivity ratio [14]: 77 | selectivity ratio [15]: 617 | selectivity ratio [16]: 308 | selectivity ratio [17]: 1 | selectivity ratio [18]: 38 | selectivity ratio [19]: 4 | selectivity ratio [20]: 261 | selectivity ratio [21]: 77 | selectivity ratio [22]: 8 | selectivity ratio [23]: 32 | MIC50 (Candida albicans [24]): 3.5 µM (≈ 0.971 µg/mL) | selectivity ratio [25]: 38 | hemolysis at 1 h, 1.95 ug/ml [26]: 0% | hemolysis at 1 h, 125 ug/ml [27]: 20.7% | MIC50 (Candida albicans [28]): 14.1 µM (≈ 3.91 µg/mL) | selectivity ratio [29]: 8

CCCCC(O)(Cn1cncn1)c1ccc(Cl)cc1Cl (stereo unspecified) [HEXACONAZOLE]
MIC50 (Candida albicans [1]): 12.4 µM (≈ 3.9 µg/mL) | selectivity ratio [2]: 130 | hemolysis at 1 h, 62.5 ug/ml (in vitro): 59% | MIC (Pichia kudriavzevii): 0.19 µM (≈ 0.0597 µg/mL) | selectivity ratio [3]: 8 | selectivity ratio [4]: 8 | selectivity ratio [5]: 16 | MIC (Candida parapsilosis): < 0.1 µM | hemolysis at 1 h, 31.3 ug/ml [6]: 0% | EC50 at 24 h [7]: > 31.3 µg/mL | selectivity ratio [8]: 522 | MIC (Candida albicans [9]): 0.76 µM (≈ 0.239 µg/mL) | selectivity ratio [10]: 32 | MIC50 (Candida albicans [11]): 24.8 µM (≈ 7.79 µg/mL) | hemolysis at 1 h, 7.8 ug/ml [12]: 0% | selectivity ratio [13]: 4 | selectivity ratio [14]: 130 | selectivity ratio [15]: 522 | selectivity ratio [16]: 1040 | selectivity ratio [17]: 8 | selectivity ratio [18]: 8 | selectivity ratio [19]: 8 | selectivity ratio [20]: 1040 | selectivity ratio [21]: 16 | selectivity ratio [22]: 32 | selectivity ratio [23]: 16 | MIC50 (Candida albicans [24]): 6.2 µM (≈ 1.95 µg/mL) | selectivity ratio [25]: 16 | hemolysis at 1 h, 1.95 ug/ml [26]: 0% | hemolysis at 1 h, 125 ug/ml [27]: 100% | MIC50 (Candida albicans [28]): 3.1 µM (≈ 0.974 µg/mL) | selectivity ratio [29]: 130
